Hits are enriched below; roughly 2.2% of the tested compounds scored in any of these assays.
dFosB act: mouse delta FosB homodimer activation; P13346; purified delta FosB, TAMRA-CDK5 oligo fluorescence polarization; percent of positive-control signal above neutral wells; activation, % at 25 µM; 340,000 compounds, 0.99% hits; AID 493131;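 active means mean activation above about 17%, with every replicate also reaching it, limit read from the data, passing the limit was not always enough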
Target sequence (P13346 whole entry, looked up): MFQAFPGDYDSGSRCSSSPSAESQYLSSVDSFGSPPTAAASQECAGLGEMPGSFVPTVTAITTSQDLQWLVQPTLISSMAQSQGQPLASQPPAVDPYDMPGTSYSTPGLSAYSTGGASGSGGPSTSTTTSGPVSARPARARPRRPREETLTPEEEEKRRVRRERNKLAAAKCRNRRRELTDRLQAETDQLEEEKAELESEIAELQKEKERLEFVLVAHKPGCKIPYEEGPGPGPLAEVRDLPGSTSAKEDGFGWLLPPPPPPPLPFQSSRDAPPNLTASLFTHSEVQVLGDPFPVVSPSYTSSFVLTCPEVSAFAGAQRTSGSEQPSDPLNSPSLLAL
F508del corr: CFTR F508del correction in bronchial cells. CFBE cells, YFP halide quenching; stimulated with forskolin plus potentiator P3; % fluorescence drop versus neutral controls. activity (quench increase), % at 7.58 µM. 350,000 compounds, 0.36% hits;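 active means mean added fluorescence quench of at least 8% versus neutral control, with both replicates also reaching 8%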;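 further: cells transiently co-express mutant CFTR-F508del with the halide-sensitive YFP; corrector assay measuring rescue of mutant channel to the surface after 24 h compound exposure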
FGF22 binding: shifts melting point of recombinant human FGF22; Q9HCT0; recombinant FGF22 thermal shift, SYPRO orange fluorescence; percent of sucrose octasulfate shift, DMSO zero; activity (Tm shift, normalised), % at 9.99 µM; 340,000 compounds, 1.5% hits; AID 651658;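 active means mean Tm shift, scaled 0 neutral to 100 positive control, at about 1.3% or above, every replicate too, limit read from the data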
Target sequence (Q9HCT0 whole entry, looked up): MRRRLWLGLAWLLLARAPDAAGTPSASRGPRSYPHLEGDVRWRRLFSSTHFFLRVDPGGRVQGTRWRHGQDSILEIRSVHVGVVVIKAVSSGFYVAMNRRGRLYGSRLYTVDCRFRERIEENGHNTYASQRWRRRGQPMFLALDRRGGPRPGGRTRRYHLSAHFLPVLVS
S100A4 MyoIIA: inhibitors of human S100A4 binding to myosin IIA peptide. P26447. S100A4/TAMRA-MyoIIA peptide fluorescence polarization. inhibition, % at 10.7 µM. 360,000 compounds, 0.14% hits. AID 652163;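 active means mean inhibition of at least 70% across replicates, with every replicate also reaching that level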
Target sequence (P26447 whole entry, looked up): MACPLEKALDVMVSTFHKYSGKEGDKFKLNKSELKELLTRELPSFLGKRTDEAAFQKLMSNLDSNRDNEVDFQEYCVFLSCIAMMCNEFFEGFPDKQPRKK
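Test system – S100A4 monomer (human) · Compound – single-point compound testing · Schedule – 5 min incubation before reading · Probe or stimulus – TAMRA-labelled myosin IIA heavy-chain peptide probe, 5 nM · Benchmarks – neutral control DMSO, positive control TFP · Medium – Calcium-containing HEPES buffer, pH 7.2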
* marks the source's active call; other numbers are inactive results; . = not tested or not shown.

SMILES	dFosB act	F508del corr	FGF22 binding	S100A4 MyoIIA
CC(=O)Nc1ccc(NC(=O)c2cccc(-c3cc4ccccc4oc3=O)c2)cc1	4.7	-2.4	0.0	-1.6
O=C(c1cnccn1)N1CC(=O)N2[C@@H](CO)[C@H](c3ccc(/C=C/c4ccccc4)cc3)[C@@H]2C1	.	2.1	-0.1	-0.1
Cc1nc(SCc2cccc(C(=O)O)c2)nc2c1CCCC2	4.9	-3.1	43.0*	1.8
Cc1noc(C)c1S(=O)(=O)N(C)C[C@H]1OCCCC[C@H](C)Oc2ccc(N(C)C)cc2C(=O)N([C@@H](C)CO)C[C@@H]1C	.	0.0	-0.1	4.0
COc1ccc2c3c([nH]c2c1)[C@@H](CO)N(C(=O)c1ccncc1)CC31CN(C(=O)C2CCC2)C1	.	-1.1	0.2	9.7
COC(=O)c1ccc(NC(=O)c2snnc2-c2ccccc2)cc1	-10.6	-2.2	-0.2	2.5
C/C(=N\NC(=O)CN(c1ccc(Oc2ccccc2)cc1)S(C)(=O)=O)C(C)(C)C	-14.0	-2.6	43.5*	-0.8
C/C(N)=C(/C#N)C(=O)COC(=O)CNS(=O)(=O)c1ccc2ccccc2c1	1.3	-1.8	-0.2	-4.4
CS(=O)(=O)N1CCc2cc(S(=O)(=O)N3CCCCC3)ccc21	3.4	0.1	42.9*	2.2
CCC(=O)N(C)C[C@H]1Oc2cc(-c3ccc(F)cc3)ccc2S(=O)(=O)N([C@@H](C)CO)C[C@@H]1C	.	4.7	-0.2	6.6
O=C(CN1CCN(c2nc(-c3ccccc3)cs2)CC1)NNC(=O)c1ccc(Br)cc1	-8.5	.	.	.
C[C@@H]1CN([C@@H](C)CO)C(=O)Cc2cc(NC(=O)CCN3CCOCC3)ccc2O[C@@H]1CN(C)C	.	0.1	-0.3	127.9*
CC(C)C(NC(=O)c1ccccc1Br)c1ccccc1 (configuration not stated)	-1.5	-5.2	42.9*	2.3
C[C@H](CO)N1C[C@H](C)[C@H](CN(C)C(=O)Nc2cccc3ccccc23)Oc2ccc(NS(=O)(=O)c3cn(C)cn3)cc2CC1=O	.	-0.8	-0.3	-10.9
OC(CNC1CCCc2ccccc21)COc1c(Cl)cccc1Cl (configuration not stated)	-3.3	1.6	44.5*	-1.3
COc1ccc(CCNC(=O)CSc2nnc(-c3ccc(F)cc3)c3ccccc23)cc1OC	-5.1	.	.	.
CC(C)CCN1CCN(CC(c2ccccc2)c2ccccc2)CC1CCO (configuration not stated)	1.2	.	43.1*	-1.6
Cc1ccc(S(=O)(=O)NC(C)(C)CN2CCC(Cc3ccccc3)CC2)cc1	-3.2	0.1	43.7*	-0.1
CC(C)CNC(=O)COC(=O)CCC(=O)c1cccs1	1.5	0.7	43.1*	-1.8
CO[C@H]1CN(C)C(=O)c2cc(NS(=O)(=O)c3ccc(Cl)cc3)ccc2OC[C@@H](C)N(C)C[C@@H]1C	.	0.7	.	10.3
Cc1ccc(S(=O)(=O)Nc2ccc3cn[nH]c3c2)cc1C	.	0.6	43.7*	1.6
C[C@@H]1CN([C@H](C)CO)C(=O)c2cc(NC(=O)Nc3ccc(F)cc3)ccc2O[C@@H](C)CCCCO[C@@H]1CN(C)C(=O)c1ccccc1	.	1.5	1.4*	0.3
COc1ccc(/C=N/NC(=S)Nc2ccccc2[N+](=O)[O-])cc1O	-7.4	8.8*	0.6	-18.0
Cc1cc(C(=O)N/N=C/c2ccc(N(C)C)cc2)c2ccccc2n1	1.7	8.3*	0.2	0.3
COn1c(-c2ccccc2)nc2ccc(Cl)cc21	-4.8	.	.	.
SMILES	dFosB act	F508del corr	FGF22 binding	S100A4 MyoIIA
COc1cccc(N2CCc3c(C)nc4ccc(Cl)cc4c32)c1	-1.0	4.6	0.0	11.6
Cc1noc(C)c1NC(=O)N(C)C[C@@H]1OCCCC[C@H](C)Oc2ccc(NC(=O)Nc3ccccc3)cc2C(=O)N([C@H](C)CO)C[C@@H]1C	.	0.8	0.3	.
Cc1ccc(NC(=O)c2sc(=S)n(-c3cc(C)ccc3F)c2N)cc1	.	-3.3	42.9*	-2.7
CCC(=O)N1C[C@H](C)[C@H](OC)CN(C)C(=O)c2cc(NC(=O)C3CCOCC3)ccc2OC[C@H]1C	.	-0.1	-0.3	10.9
COc1ccc(CN(C)C[C@H]2Oc3ccc(NC(=O)C4CCCCC4)cc3CC(=O)N([C@@H](C)CO)C[C@H]2C)cc1	.	-3.2	1.7*	4.5
CN(CCc1ccccn1)C(=O)CC1C(=O)NCCN1Cc1ccc(-c2ccccc2)cc1 (configuration not stated)	-7.0	-2.6	43.8*	-1.1
Cc1ccc2nc(NC(=O)C3CCN(S(=O)(=O)c4cccs4)CC3)sc2c1	32.7*	.	.	.
Nc1nc(SCn2nnc3ccccc3c2=O)n[nH]1	-8.5	4.2	43.2*	0.1
COc1cc(S(=O)(=O)Nc2ccc3cn[nH]c3c2)ccc1Cl	3.1	-1.5	44.0*	4.6
CCOC(=O)c1oc2cc(O)cc(C)c2c(=O)c1-c1cscn1	4.3	.	.	1.3
COc1ccc(-n2nnnc2SCC(=O)N(C)C2CCS(=O)(=O)C2)cc1 (configuration not stated)	-0.2	1.4	43.3*	-7.7
O=C(COC(=O)c1ccccc1C(=O)c1ccc(Cl)cc1)NC(c1ccccc1)c1ccccc1	-2.3	1.7	43.2*	-1.0
O=C1CSC(c2cccc([N+](=O)[O-])c2)N1c1ccc(O)cc1 (configuration not stated)	-5.5	0.0	-0.2	6.9
COc1cc(C(=O)c2cocc2C(=O)c2ccc3c(c2)OCO3)cc(OC)c1OC	-0.8	12.9*	0.1	4.3
COc1ccc2c3c(n(C)c2c1)[C@@H](CO)N(Cc1cccc(Cl)c1)CC31CN(C(C)=O)C1	.	1.9	-0.1	12.6
O=C(/C=C/c1ccc(OCCCF)cc1)Nc1ccnc(-c2cccnc2)n1	4.5	-4.2	43.6*	9.0
Cc1ccc(S(=O)(=O)N2CCCCC2CCNC(=O)C(=O)NCc2ccccc2)cc1 (configuration not stated)	-5.6	9.8*	-0.1	-1.5
O=C(CSc1nnnn1-c1ccccc1)Nc1ccccc1	-4.2	2.7	.	-3.2
NC1=NC2(CCCCC2)n2c(nc3ccccc32)N1	-11.9	.	.	.
Cc1nc(SCn2nnc3ccccc3c2=O)nc(C)c1C	-9.9	.	.	.
COc1ccc(NC(=O)Nc2ccc3c(c2)C(=O)N([C@H](C)CO)C[C@H](C)[C@@H](CN(C)C(=O)c2ccccc2)OCCCC[C@H](C)O3)cc1	.	-0.2	0.2	-8.9
Cn1nc2c3cc(F)ccc3n(Cc3ccc(F)cc3)cc-2c1=O	-1.7	-0.9	0.0	9.8
CCCCCCCCOC(=O)c1nc(Cl)c(Cl)c(N)c1Cl	-0.1	-1.0	1.5*	-2.9
C[C@@H]1CN([C@H](C)CO)C(=O)c2cc(NS(C)(=O)=O)ccc2O[C@H]1CN(C)Cc1ccc2c(c1)OCO2	.	0.9	0.2	-4.0
